Activity calls are given as the source filed them. The calls are words filed in the database; no cut-off is given here.
Key:
[1] = tested on: UDP-glucuronosyltransferases (UGTs); test: Metabolic stability in human liver microsomes assessed as UGT-mediated N-glucuronidation by measuring intrinsic clearance at 3 uM measured up to 45 mins by LC-MS/MS analysis; assay type: ADME; settings: microsomes, 0.75 h, 3 µM
Summary of the method: (§1)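 Pooled human liver microsomes (0.5 mg/mL protein final) with alamethicin (25 µg/mg) in 0.1 M phosphate pH 7.4, compound 3 µM final (0.25% DMSO), preincubated 37 °C. Reaction started with UDPGA (1 mM final). Sampled at 0, 5, 15, 30, 45 min into methanol, analysed by LC-MS/MS. Minus-UDPGA control run 45 min. Single incubations; t½ and CLint taken from the elimination rate constant.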

[2] = Selectivity index, ratio of IC50 for human MCF7 cells to IC50 for human HT-29 cells assessed as reduction in cell viability after 72 hrs by alamar blue assay; assay type: functional
Bos taurus = species on record: Bos taurus; test: Inhibition of bovine brain tubulin polymerization at 10 uM measured at 30 sec interval for 30 mins in presence of GTP by turbidimetry-based spectrophotometric method
Tubulin (Homo sapiens) = Tubulin (Homo sapiens) (UniProt P68371+Q9H4B7+P0DPH7+P68366+Q13509+Q71U36+P04350+Q3ZCM7+P07437+P68363+Q9BQE3+Q6PEY2+Q13885+Q9BVA1+Q9BUF5); test: Binding affinity to tubulin in human MCF7 cells assessed as inhibition of tubulin-EBI adduct formation preincubated for 2 hrs followed by EBI addition and measured after 1.5 hrs by Western blotting analysis; assay type: cell-based; settings: time 3.5 hrs
Summary of the method: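 MCF-7 cells (5 × 10^4/well) were incubated overnight, then given vehicle (0.1% v/v ethanol) or compound at 10 µM for 2 h. Selected wells then received EBI (100 µM) for 1.5 h. Cells were washed in ice-cold PBS, lysed in Laemmli buffer and run on SDS-PAGE. Blots were probed for β-tubulin and the β-tubulin–EBI adduct, with GAPDH as loading control. Three independent experiments.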

[3] = tested on: UDP-glucuronosyltransferases (UGTs); test: Metabolic stability in human liver microsomes assessed as UGT-mediated N-glucuronidation by measuring half life at 3 uM measured up to 45 mins by LC-MS/MS analysis; assay type: ADME; settings: microsomes, 0.75 h, 3 µM; summary of the method: as §1
MCF7 = test: Antiproliferative activity against human MCF7 cells assessed as reduction in cell viability after 72 hrs by alamar blue assay; assay type: functional, cell-based; settings: MCF7, 72 h
Summary of the method: (§2)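 Cells seeded at 5 x 10^3/well (MCF-7) or 1 x 10^4/well (HT-29, HEK-293T) and treated after 24 h with serial dilutions (0.001-100 µM) in 1% v/v ethanol vehicle. Alamar Blue 10% v/v added at 72 h, then 3-5 h at 37 °C in the dark; fluorescence ex 530/em 590 nm. Viability relative to vehicle; IC50 from dose-response curves; mean of three experiments in triplicate.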

HT-29 [4] = test: Antiproliferative activity against human HT-29 cells assessed as reduction in cell viability after 72 hrs by alamar blue assay; assay type: functional, cell-based; settings: HT-29, 72 h; summary of the method: as §2
HT-29 [5] = test: Antiangiogenic activity in human HT29 cells assessed as reduction in IL-1beta secretion at 5 uM after 24 hrs by ELISA; assay type: functional, cell-based
Summary of the method: (§3)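 HT-29 cells at 5 x 10^4 per well, cultured 24 h and then exposed to 5 µM compound. Conditioned medium collected on ice and stored at -80 °C. Cytokines and angiogenic, vascular-injury and chemokine factors measured by multiplex panels with overnight supernatant incubation (Angiogenesis Panel 1 and Vascular Injury Panel 2 same day). Medium undiluted except 1:4 for Vascular Injury Panel 2. Secretion normalised to lysate protein by BCA.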

HT-29 [6] = test: Antiangiogenic activity in human HT-29 cells assessed as increase in IL-1RA secretion at 5 uM after 24 hrs by ELISA; assay type: functional, cell-based; summary of the method: as §3
HT-29 [7] = test: Antiangiogenic activity in human HT29 cells assessed as reduction in VEGF secretion at 5 uM after 24 hrs by ELISA; assay type: functional, cell-based; summary of the method: as §3
HT-29 [8] = test: Potency index, ratio of CA-4 IC50 to test compound IC50 for human HT-29 cells; assay type: functional
HT-29 [9] = test: Antiangiogenic activity in human HT29 cells assessed as reduction in IL-1alpha secretion at 5 uM after 24 hrs by ELISA; assay type: functional, cell-based; summary of the method: as §3

Row | Structure (SMILES) | CLH [1] [µL/min/mg] | Ratio IC50 [2] | inhibition (Bos taurus) | Activity (Tubulin (Homo sapiens)) | t1/2 [3] [min] | IC50 (MCF7) [nM] | IC50 (HT-29 [4]) [nM] | Activity (HT-29 [5]) | Activity (HT-29 [6]) | Activity (HT-29 [7]) | Ratio IC50 (HT-29 [8]) | Activity (HT-29 [9])
1 | COc1ccc(/C=C\c2cc(OC)c(OC)c(OC)c2)cc1O [COMBRETASTATIN A4] | 645 | 0.001 | Active | Active | 2.71 | 4 | 4160 |  |  |  |  | 
2 | COc1ccc([C@H]2[C@H](O)C(=O)N2c2cc(OC)c(OC)c(OC)c2)cc1C |  | 0.71 | Active |  |  | 5 | 7 | inactive | Active | inactive | 600 | inactive

Source: ChEMBL document CHEMBL4680165, “β-Lactams with antiproliferative and antiapoptotic activity in breast and chemoresistant colon cancer cells” (Eur J Med Chem, 2020)
